Assay results from ChEMBL document CHEMBL4251616, “Multifunctional thiosemicarbazones and deconstructed analogues as a strategy to study the involvement of metal chelation, Sigma-2 (σ2) receptor and P-gp protein in the cytotoxic action: In vitro and in vivo activity in pancreatic tumors” (Eur J Med Chem, 2018).

Key:
[1] = Cytotoxicity against mouse Kp02 cells after 48 hrs by MTT assay; format: functional, cell-based
In short: (§1)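 Pancreatic lines kept at 37 °C, 5% CO2. AsPC1, BxPC3 and Panc02 grown in RPMI with 10% FBS. MIAPaCa2 in DMEM with 10% FBS and 2.5% horse serum. PANC1 in DMEM with 10% FBS. KCKO in RPMI with 10% FBS plus pyruvate, HEPES and glutamine. KP02 in DMEM/F12 with 10% FBS.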

[2] = test system: MIA PaCa-2; experiment: Cytotoxicity against human MIAPaCa2 cells after 48 hrs by MTT assay; format: functional, cell-based; conditions: MIA PaCa-2, 48 h; in short: as §1
[3] = test system: Panc02; experiment: Cytotoxicity against mouse Panc02 cells after 48 hrs by MTT assay; format: functional, cell-based; conditions: Panc02, 48 h; in short: as §1
[4] = test system: ASPC1; experiment: Cytotoxicity against human AsPC1 cells after 48 hrs by MTT assay; format: functional, cell-based; conditions: ASPC1, 48 h; in short: as §1
[5] = test system: BXPC-3; experiment: Cytotoxicity against human BxPC3 cells after 48 hrs by MTT assay; format: functional, cell-based; conditions: BXPC-3, 48 h; in short: as §1
[6] = molecular target: ATP-dependent translocase ABCB1 (Homo sapiens, UniProt P08183); experiment: Inhibition of human MDR1 expressed in MDCK-MDR1 cells assessed as calcein cell accumulation after 30 mins by spectrofluorimetry; format: cell-based
Chain of ATP-dependent translocase ABCB1 (P08183 whole entry): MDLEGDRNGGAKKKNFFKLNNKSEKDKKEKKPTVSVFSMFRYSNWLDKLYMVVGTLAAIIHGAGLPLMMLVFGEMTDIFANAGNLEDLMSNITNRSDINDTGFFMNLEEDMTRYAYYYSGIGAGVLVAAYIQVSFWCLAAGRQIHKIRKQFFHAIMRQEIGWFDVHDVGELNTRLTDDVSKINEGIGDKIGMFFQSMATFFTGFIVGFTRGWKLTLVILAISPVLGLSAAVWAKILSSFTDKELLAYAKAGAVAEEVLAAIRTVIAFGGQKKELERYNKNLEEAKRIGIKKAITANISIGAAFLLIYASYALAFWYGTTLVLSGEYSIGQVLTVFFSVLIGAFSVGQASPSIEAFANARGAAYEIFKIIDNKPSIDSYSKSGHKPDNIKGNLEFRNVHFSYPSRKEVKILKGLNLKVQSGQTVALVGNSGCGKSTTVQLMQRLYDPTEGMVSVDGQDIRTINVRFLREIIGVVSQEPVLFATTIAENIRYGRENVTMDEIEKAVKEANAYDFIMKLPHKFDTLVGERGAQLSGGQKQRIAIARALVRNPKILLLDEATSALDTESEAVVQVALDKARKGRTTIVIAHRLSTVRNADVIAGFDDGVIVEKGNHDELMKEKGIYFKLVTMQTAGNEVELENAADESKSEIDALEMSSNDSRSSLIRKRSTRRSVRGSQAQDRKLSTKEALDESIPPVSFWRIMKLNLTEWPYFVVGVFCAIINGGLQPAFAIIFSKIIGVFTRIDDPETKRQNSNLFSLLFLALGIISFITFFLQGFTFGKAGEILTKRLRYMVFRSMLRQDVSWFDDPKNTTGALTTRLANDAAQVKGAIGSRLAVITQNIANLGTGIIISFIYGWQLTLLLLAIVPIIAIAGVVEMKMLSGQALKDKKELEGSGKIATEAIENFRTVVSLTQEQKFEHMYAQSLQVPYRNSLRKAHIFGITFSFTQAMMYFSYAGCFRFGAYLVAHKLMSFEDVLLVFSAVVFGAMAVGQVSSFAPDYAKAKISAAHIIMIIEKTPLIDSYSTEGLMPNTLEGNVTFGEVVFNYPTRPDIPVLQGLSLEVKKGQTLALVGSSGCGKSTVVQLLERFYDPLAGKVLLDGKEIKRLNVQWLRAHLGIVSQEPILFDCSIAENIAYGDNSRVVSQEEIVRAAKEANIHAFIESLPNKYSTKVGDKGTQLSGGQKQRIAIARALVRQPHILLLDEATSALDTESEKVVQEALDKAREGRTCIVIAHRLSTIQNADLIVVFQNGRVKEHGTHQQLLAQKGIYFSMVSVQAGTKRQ
In short: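 Confluent MDCK-MDR1 monolayers given test compound (0.1-100 µM) for 30 min at 37 °C, then calcein-AM at 2.5 µM final for 30 min. Washed with ice-cold PBS and read at ex 485 / em 535 nm. Fluorescence rise over untreated basal level fitted against log dose to give EC50; n ≥ 3 experiments in duplicate.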

[7] = Cytotoxicity against mouse KCKO cells after 48 hrs by MTT assay; format: functional, cell-based; in short: as §1

EC50 [6]	SMILES	EC50 [1]	EC50 [2]	EC50 [3]	EC50 [4]	EC50 [5]	EC50 [7]
6.09 µM	COc1cc2c(cc1OC)CN(CCCCn1ccc3ccccc31)CC2	49 µM	40 µM	> 100 µM	> 100 µM	> 100 µM	77 µM
0.46 µM	c1ccc2c(c1)ccn2CCCCN1CCN(C2CCCCC2)CC1	70 µM	79 µM	> 100 µM	> 100 µM	> 100 µM	67 µM
